In ChEMBL document CHEMBL5724801, “EUbOPEN Chemogenomics Library - Multiplex” (2024):
Several values for one entry are separate records, joined by “and”; a condition that tells them apart may be missing. Equal values may be shown once.

Legend:
Format in all cases: toxicity, cell-based
Fibroblast = experiment: Multiplex assay against human fibroblast
Method in brief: (§1)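 Live cells carried four stains from seeding: Hoechst33342, BioTracker Green Microtubule Cytoskeleton Dye, MitoTracker Red and Annexin V Alexa Fluor 680. They were imaged on a CQ1 microscope at 37°C and 5% CO2 after compound addition. Using CellPathfinder machine-learning gating, cells were split into Hoechst high-intensity objects or normal cells, normal cells into healthy, pyknosed or fragmented nuclei, and pyknosed cells into mitotic or apoptotic; tubulin, mitochondrial-mass and membrane-permeability phenotypes are per cents of healthy-nucleus cells.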

U2OS = experiment: Multiplex assay against U2OS; details: human; method in brief: as §1
HEK-293T = experiment: Multiplex assay against HEK293T; details: human; method in brief: as §1
[1] = 12 h, 1 µM, compound concentration 1 uM
[2] = 12 h, 10 µM, compound concentration 10 uM
[3] = 24 h, 1 µM, compound concentration 1 uM
[4] = 24 h, 10 µM, compound concentration 10 uM
[5] = 48 h, 1 µM, compound concentration 1 uM
[6] = 48 h, 10 µM, compound concentration 10 uM

## Cc1ccc(-c2ccc(F)cc2COc2ccc(CCC(=O)O)cc2)cc1
Fibroblast; [1]
  Population Apoptotic (%): 42% and 37%
  Population Fragmented Nuclei (%): 13% and 23%
  Population Healthy Nuclei (%): 64% and 45%
  Population Mitotic Cells (%): 57% and 62%
  Population Normal (%): 99% and 93%
  Population Pyknosed Nuclei (%): 21% and 30%
  Population Tubulin-Different-Phenotype (%): 26%
  Total Cell Count: 131 and 148
Fibroblast; [2]
  Population Apoptotic (%): 19% and 31%
  Population Fragmented Nuclei (%): 15% and 23%
  Population Healthy Nuclei (%): 67% and 51%
  Population Mitotic Cells (%): 80% and 68%
  Population Normal (%): 99% and 93%
  Population Pyknosed Nuclei (%): 16% and 25%
  Population Tubulin-Different-Phenotype (%): 23% and 38%
  Total Cell Count: 125 and 136
Fibroblast; [3]
  Population Apoptotic (%): 38% and 62%
  Population Fragmented Nuclei (%): 16% and 25%
  Population Healthy Nuclei (%): 67% and 46%
  Population Mitotic Cells (%): 61% and 37%
  Population Normal (%): 97% and 95%
  Population Pyknosed Nuclei (%): 15% and 27%
  Population Tubulin-Different-Phenotype (%): 23% and 33%
  Total Cell Count: 136 and 139
Fibroblast; [4]
  Population Apoptotic (%): 47% and 46%
  Population Fragmented Nuclei (%): 9% and 26%
  Population Healthy Nuclei (%): 75% and 53%
  Population Mitotic Cells (%): 52% and 53%
  Population Normal (%): 98% and 92%
  Population Pyknosed Nuclei (%): 15% and 20%
  Population Tubulin-Different-Phenotype (%): 20% and 55%
  Total Cell Count: 127 and 136
Fibroblast; [5]
  Population Apoptotic (%): 56% and 69%
  Population Fragmented Nuclei (%): 21% and 29%
  Population Healthy Nuclei (%): 62% and 55%
  Population Mitotic Cells (%): 43% and 30%
  Population Normal (%): 96%
  Population Pyknosed Nuclei (%): 15%
  Population Tubulin-Different-Phenotype (%): 24% and 46%
  Total Cell Count: 150 and 155
Fibroblast; [6]
  Population Apoptotic (%): 72% and 48%
  Population Fragmented Nuclei (%): 11% and 30%
  Population Healthy Nuclei (%): 78% and 45%
  Population Mitotic Cells (%): 27% and 51%
  Population Normal (%): 96% and 92%
  Population Pyknosed Nuclei (%): 9% and 23%
  Total Cell Count: 121 and 140
U2OS; [1]
  Population Apoptotic (%): 75% and 100%
  Population Fragmented Nuclei (%): 22% and 17%
  Population Healthy Nuclei (%): 71% and 74%
  Population Hoechst High Intensity Objects (%): 2%
  Population Mitochondria Different-Phenotype (%): 3% and 0%
  Population Mitotic Cells (%): 25% and 0%
  Population Normal (%): 97%
  Total Cell Count: 277 and 135
U2OS; [2]
  Population Apoptotic (%): 75% and 83%
  Population Fragmented Nuclei (%): 31% and 14%
  Population Healthy Nuclei (%): 61% and 75%
  Population Hoechst High Intensity Objects (%): 1% and 2%
  Population Mitochondria Different-Phenotype (%): 2%
  Population Mitotic Cells (%): 25% and 16%
  Population Normal (%): 98% and 97%
  Total Cell Count: 238 and 123
U2OS; [3]
  Population Apoptotic (%): 90% and 100%
  Population Fragmented Nuclei (%): 21% and 20%
  Population Healthy Nuclei (%): 69% and 70%
  Population Hoechst High Intensity Objects (%): 2% and 1%
  Population Mitochondria Different-Phenotype (%): 2% and 0%
  Population Mitotic Cells (%): 10% and 0%
  Population Normal (%): 97% and 98%
  Total Cell Count: 340 and 175
U2OS; [4]
  Population Apoptotic (%): 94% and 93%
  Population Fragmented Nuclei (%): 26% and 22%
  Population Healthy Nuclei (%): 67%
  Population Hoechst High Intensity Objects (%): 1% and 2%
  Population Mitochondria Different-Phenotype (%): 3% and 4%
  Population Mitotic Cells (%): 5% and 6%
  Population Normal (%): 98% and 97%
  Total Cell Count: 295 and 160
U2OS; [5]
  Population Apoptotic (%): 89% and 95%
  Population Fragmented Nuclei (%): 17% and 15%
  Population Healthy Nuclei (%): 74% and 75%
  Population Hoechst High Intensity Objects (%): 2%
  Population Mitochondria Different-Phenotype (%): 2%
  Population Mitotic Cells (%): 10% and 5%
  Population Normal (%): 97%
  Total Cell Count: 487 and 242
U2OS; [6]
  Population Apoptotic (%): 87% and 88%
  Population Fragmented Nuclei (%): 21% and 16%
  Population Healthy Nuclei (%): 70% and 72%
  Population Hoechst High Intensity Objects (%): 2% and 1%
  Population Mitochondria Different-Phenotype (%): 3%
  Population Mitotic Cells (%): 12% and 11%
  Population Normal (%): 97% and 98%
  Total Cell Count: 421 and 236
HEK-293T; [1]
  Population Apoptotic (%): 42% and 33%
  Population Fragmented Nuclei (%): 6%
  Population Healthy Nuclei (%): 82% and 77%
  Population Hoechst High Intensity Objects (%): 9%
  Population Mitochondria Different-Phenotype (%): 36% and 50%
  Population Mitotic Cells (%): 57% and 66%
  Population Normal (%): 90%
  Population Pyknosed Nuclei (%): 15%
  Population Tubulin-Different-Phenotype (%): 18%
  Total Cell Count: 465 and 324
HEK-293T; [2]
  Population Apoptotic (%): 32% and 42%
  Population Fragmented Nuclei (%): 10% and 7%
  Population Healthy Nuclei (%): 79% and 83%
  Population Hoechst High Intensity Objects (%): 7% and 6%
  Population Mitochondria Different-Phenotype (%): 46% and 58%
  Population Mitotic Cells (%): 67% and 57%
  Population Normal (%): 92% and 93%
  Population Pyknosed Nuclei (%): 10% and 9%
  Population Tubulin-Different-Phenotype (%): 33% and 15%
  Total Cell Count: 329 and 396
HEK-293T; [3]
  Population Fragmented Nuclei (%): 10% and 9%
  Population Healthy Nuclei (%): 82% and 80%
  Population Hoechst High Intensity Objects (%): 3% and 7%
  Population Mitochondria Different-Phenotype (%): 16% and 33%
  Population Mitotic Cells (%): 84% and 47%
  Population Normal (%): 96% and 92%
  Population Pyknosed Nuclei (%): 7% and 9%
  Population Tubulin-Different-Phenotype (%): 10% and 13%
  Total Cell Count: 688 and 445
HEK-293T; [4]
  Population Apoptotic (%): 36% and 51%
  Population Fragmented Nuclei (%): 11% and 6%
  Population Healthy Nuclei (%): 76% and 87%
  Population Hoechst High Intensity Objects (%): 3%
  Population Mitochondria Different-Phenotype (%): 30% and 37%
  Population Mitotic Cells (%): 63% and 48%
  Population Normal (%): 94% and 96%
  Population Pyknosed Nuclei (%): 6%
  Population Tubulin-Different-Phenotype (%): 18% and 13%
  Total Cell Count: 397 and 461
HEK-293T; [5]
  Population Apoptotic (%): 17% and 36%
  Population Fragmented Nuclei (%): 15% and 14%
  Population Healthy Nuclei (%): 79% and 77%
  Population Hoechst High Intensity Objects (%): 1% and 2%
  Population Mitochondria Different-Phenotype (%): 7% and 18%
  Population Mitotic Cells (%): 82% and 63%
  Population Normal (%): 98% and 97%
  Population Pyknosed Nuclei (%): 5%
  Population Tubulin-Different-Phenotype (%): 8% and 9%
  Total Cell Count: 1149 and 631
HEK-293T; [6]
  Population Apoptotic (%): 24% and 31%
  Population Fragmented Nuclei (%): 12% and 15%
  Population Healthy Nuclei (%): 78% and 79%
  Population Hoechst High Intensity Objects (%): 2% and 4%
  Population Mitochondria Different-Phenotype (%): 17% and 16%
  Population Mitotic Cells (%): 75% and 68%
  Population Normal (%): 97% and 95%
  Population Pyknosed Nuclei (%): 5%
  Population Tubulin-Different-Phenotype (%): 9% and 8%
  Total Cell Count: 713 and 702
